Compound activity: PubChem BioAssay, several laboratories
The list is not random: actives were taken first. Their share in the collection is about 6.4%.
EphB4 antag = EphB4-ephrin-B2 interaction antagonism; EphB4 LBD / TNYL-RAW-Alexa532 peptide, fluorescence polarization; inhibition, % at 7 µM; actives 0.15% (n = 97,000); AID 720;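 active means inhibition above the screen-wide mean inhibition plus 3 SD, cut at about 15% in these data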;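 further: 0% = DMSO wells and 100% = excess unlabeled TNYL-RAW peptide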
Plk1 PBD FP = inhibitors of human Plk1 polo box domain binding; P53350; inhibition, %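 (tested at about 20 µM)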; actives 0.13% (n = 97,000); Plk1 PBD phosphopeptide binding, fluorescence polarization; in the data active means inhibition above about 34%, passing the limit was not always enough
PostGolgi ctrl = inhibits growth of the yeast control strain. efflux-deficient yeast background strain, growth absorbance A615, 16 h. inhibition, % at 10 µM. actives 5% (n = 98,000)
PostGolgi yeast = growth inhibition of a yeast mutant, post-Golgi transport screen | post-Golgi transport phenotypic cell assay | inhibition, % at 10 µM | actives 0.9% (n = 98,000) | AID 739;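 further: yeast cells grown in 1536-well plates; yeast grown about 18 h at 30C before absorbance read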
HIV Rev-RRE inh = disrupts HIV-1 Rev binding to RRE RNA; Rev peptide-RRE RNA binding, FRET; inhibition, % at 8 µM; actives 0.79% (n = 97,000); AID 704;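 active means inhibition above the screen-wide mean plus 3 SD, cut at about 35% in these data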;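 further: 0% = median DMSO wells and 100% = median Neomycin B control wells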
Target sequence (P05866 whole entry, looked up): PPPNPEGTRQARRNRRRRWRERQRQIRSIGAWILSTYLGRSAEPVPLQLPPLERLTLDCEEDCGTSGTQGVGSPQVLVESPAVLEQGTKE
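Material: labelled RRE RNA duplex and labelled Rev peptide / Buffer or medium: HEPES pH 7.5 salt buffer with EDTA / Compound dosing: single point, 8 µM final nominal compound concentration / Benchmarks: DMSO low control, neomycin B high control / Timing: 5 min preincubation and 15 min binding, 25 °C / Technique: FRET fluorescence readout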
PLK1 kinase inh = inhibitors of human PLK1 kinase; recombinant PLK1 kinase, TR-FRET peptide phosphorylation; actives 0.53% (n = 97,000); P53350; inhibition, % at 10 µM; AID 619;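 active means inhibition of 50% or more in the single-concentration screen; inactive means inhibition below 50%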;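 further: 0% = DMSO max control and 100% = H-89 dihydrochloride min control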
Active calls of the source: *; · = no result shown; [ ] = another dose, or the depositor's remark. Unless noted, no stated cut-off is given here; in the data, active means inhibition above about 30%; inactive means the rest.

SMILES	EphB4 antag	Plk1 PBD FP	PostGolgi ctrl	PostGolgi yeast	HIV Rev-RRE inh	PLK1 kinase inh
Clc1ccc(Cn2ncc3c(NCc4ccco4)ncnc32)c(Cl)c1	3	18	39*	6	12	4
Cn1c(CSCc2ccc(Cl)cc2)nnc1SCC(=O)Nc1nc2ccccc2s1	2	-15	6	5	2	-2
Cc1cc(C)cc(OCC(=O)Nc2cccc(-c3nc4ncccc4o3)c2)c1	-6	-24	20	-4	5	-5
COc1cc2nc(SCc3ccc(Cl)cc3Cl)n(Cc3cccs3)c(=N)c2cc1OC	-2	-12	6	-4	5	-6
CN(C)CCNc1nc(-c2ccco2)c2c(c1C#N)CC(C)(C)OC2	2	16	3	-3	0	-12
COc1ccc(-c2nc(N)nc(C)c2Oc2ccccc2Br)c(O)c1	3	-16	79*	56*	25	6
Oc1ccc2ccccc2c1/C=N/Nc1nnc(-c2ncc[nH]2)c2ccccc12	5	-22	39*	9	8	27
CCCCCn1c(=O)[nH]c2cc(C(=O)NCc3ccco3)ccc2c1=O	0	-17	11	4	3	-3
Cc1onc(-c2ccccc2Cl)c1C(=O)Nc1nnc(-c2ccc(F)cc2)s1	8	-13	35*	18	13	-8
Cc1ccccc1Cn1cc(/C=N/n2cnnc2)c2ccccc21	2	-13	28	4	9	-5
Cc1ccc2nc(NC(=O)Cn3cc4c(n3)CCCCC4)sc2c1	1	10	4	6	15	-16
CCn1c(SCc2nc3sc(C(=O)O)c(C)c3c(=O)[nH]2)nc2ccccc21	5	-45	0	16	60*	56*
CC(C)C(NC(=O)COc1ccccc1)C(=O)O (centres undefined)	-2	10	1	26	3	14
CCCOc1ccc2oc(=O)c3c(c2c1)CCCN3C(=O)CN1CCN(C(=O)c2ccco2)CC1	·	·	14	-4	·	·
CCOc1cc(C2C(C#N)=C(N)OC(C)=C2C(C)=O)c(Br)c(Br)c1OC(C)C (centres undefined)	-2	5	·	·	19	-16
COc1cc(S(=O)(=O)N2CCN(c3ccccc3)CC2)ccc1Cl	3	-7	19	12	8	-7
CCCCOc1ccc(-c2ncc(Cl)cn2)cc1	-3	6	6	-4	9	-27
O=C(NCc1ccco1)C(c1ccccc1)N(Cc1ccccc1)C(=O)Cn1nnc2ccccc21 (centres undefined)	-2	1	·	·	-5	2
CCOC(=O)Nc1nnc(-c2ccc(OC)c(OC)c2)s1	5	-10	0	20	5	-4
CC1=CC(C)=Nc2ccccc2N1	-3	-1	5	0	47*	-2
COc1cccc(OCC(O)CN2CCC(C)CC2)c1 (centres undefined)	-2	14	-1	-5	7	-5
O=C1CC(SC(=Nc2ccccc2)Nc2ccccc2)C(=O)N1c1cccc(Cl)c1 (centres undefined)	2	-20	33*	5	14	-9
Cc1ccccc1Nc1nc(N)nc(COC(=O)CCS(=O)(=O)c2ccccc2)n1	·	·	-3	-7	·	·
CCc1ccc(NC(=O)N(CCOC)C2CCN(C(C)=O)CC2)cc1	1	9	9	-8	3	0
CCc1nc(SCC(=O)N2CCC(C)CC2)c2c(=O)n(C)c(=O)n(C)c2n1	1	2	3	-4	1	68*
SMILES	EphB4 antag	Plk1 PBD FP	PostGolgi ctrl	PostGolgi yeast	HIV Rev-RRE inh	PLK1 kinase inh
O=C(c1ccco1)N1N=C(c2cccs2)CC1c1ccc(F)cc1 (centres undefined)	-2	7	35*	14	14	-12
CCN(CC)c1ccc(C=Nc2ccccc2)c(O)c1	-3	-23	·	·	12	-6
Cc1cc(C(=O)CSc2n[nH]c(-c3ccccc3F)n2)c(C)n1Cc1cccs1	-2	-7	33*	1	0	-6
COC(=O)C(c1cc(OC)c(O)c(OC)c1)(N1CCNC(C)C1)C(F)(F)F (centres undefined)	·	·	10	3	·	·
Cc1c(C#N)c(SCC(N)=O)nc2c1CCCC2	5	-10	-5	16	7	-6
CCCc1cc(C(=O)Nc2ccccc2C(=O)OC)no1	0	-16	19	3	11	-16
O=C1CCCC2=C1C1(CCCCC1)N=C(Nc1nc3ccccc3s1)N2	4	5	33*	2	13	-9
Clc1ccc(/C=N/Nc2nc(Cl)nc3ccccc23)cc1	-5	38	12	-15	5	-10
CCCCCn1c(Sc2nc3ccccc3s2)nc2c1c(=O)[nH]c(=O)n2C	-7	9	35*	1	-2	-12
CCCNC(=O)CS(=O)Cc1nc(-c2ccc(OC)cc2)oc1C (centres undefined)	4	-24	9	1	0	67*
Cc1csc(NC(=O)Cc2nn(C)c(=O)c3ccccc23)n1	-6	16	-3	-1	8	-32
CCCC(=O)N1CCN(c2ccc(NC(=O)c3cc4ccccc4o3)cc2Cl)CC1	6	10	50*	86*	-2	-9
CCCc1cc(C(=O)Nc2cccnc2Cl)no1	3	-5	30*	0	5	-2
O=c1nc(-c2ccccc2)c2ccccc2[nH]1	2	7	59*	0	4	60*
CCCCCCc1cc2cc(-c3nnc(-c4ccccc4OC)o3)c(=O)oc2cc1O	2	-202	7	7	143*[fluorescence artefact?]	-3
N#Cc1c(-c2ccccc2)cc(-c2ccco2)c(C#N)c1N	-6	3	6	10	37*	-6
COCCn1c(C)cc(C(=O)CSc2ccc3ccccc3n2)c1C	-3	1	31*	0	-4	-9
CCc1c(C)sc2nc(C(C)C)nc(SCC(=O)N3CCc4ccccc4C3)c12	0	7	31*	0	12	-12
CCC(=O)Nc1ccc(NC(=O)CSc2nnnn2C(C)C)cc1	-2	29	4	6	4	-2
COc1ccccc1Oc1nc(-c2ccccc2)cc(C)c1S(C)(=O)=O	6	0	21	-1	4	-18
CC(=O)c1cccc(N(CC(=O)NCC2CCCO2)C(=O)CCC(=O)Nc2cc(C)on2)c1 (centres undefined)	3	22	41*	-9	3	-19
COc1ccc(C(=O)N2CCN(S(=O)(=O)N3CCOCC3)CC2)cc1OC	2	10	6	0	10	-10
COc1c(OC(C)=O)ccc(/C=C/c2ccc3ccccc3n2)c1[N+](=O)[O-]	-1	3	73*	-2	9	5
CCCCOC(=O)CSC1=C(C#N)C(c2ccc3c(c2)OCO3)CC(=O)N1 (centres undefined)	-9	4	47*	·	6	-15
